The source of these data is ChEMBL document CHEMBL4513216, “Probing the Open Global Health Chemical Diversity Library for Multistage-Active Starting Points for Next-Generation Antimalarials” (ACS Infect Dis, 2020).

A short description of this series: Toxicity liver stage against HepG2, at 10uM. It is filed as cell-based. Set-up: test concentration 10 uM, cell line HepG2-A16-CD81EGFP. As to conditions: human, HepG2-A16-CD81EGFP cells; read-out: INHIBITION
A digest of the protocol: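 Uninfected HepG2-A16-CD81EGFP cells, 3 × 10^3 per well, 1536-well, plated on prespotted compound at 10 μM final, parasite-free screening media added to match infected plates; puromycin 10 μM positive, DMSO 0.5% negative; run in parallel with 48 h PbLuc assay at 37 °C, 5% CO2; viability by CellTiter-Glo luminescence, normalized to controls.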

As to `CCN1CCN(CCNC(=O)c2sc(C(C)C)nc2C)CC1`, the cytotoxicity at 10 µM was 6.23%.
With `COC(=O)CN(C(=O)c1ccc(-n2ccnc2)cc1)C1CC1`, the cytotoxicity at 10 µM is -5%.
With `CC(C)n1cc(C(=O)NCCCc2csc(N)n2)cn1`, the cytotoxicity at 10 µM is -4.36%.
On to `Cc1ccccc1C1CCN(C(=O)CCNC(=O)C(C)(C)C)C1` (stereo unspecified), for which the cytotoxicity at 10 µM is -5.47%.
With `O=C(C1CCC1)N1CCO[C@@H]2CNC[C@@H]21`, the cytotoxicity at 10 µM is 1.44%.
In the case of `COc1ncccc1CN1C[C@H](C(=O)N2CCCO2)[C@@H]2CCO[C@@H]2C1`, the cytotoxicity at 10 µM was determined as 11.2%.
The result for `O=C(Cn1cc(-c2ccccc2)cn1)NC(C1CC1)C1CC1` reads -5%; that for `CN(Cc1cccc(Cl)c1)S(=O)(=O)N1CCOCC1`, -8.2%.
In the case of `Cc1c(Cl)cccc1N1CC(c2nnc(N)s2)CC1=O` (stereo unspecified), the cytotoxicity at 10 µM is 7.38%.
For `Cc1nc(CNC(=O)Nc2ccc3c(c2)CCCN3C)sc1C`, the cytotoxicity at 10 µM was -3.68%.
In the case of `Cc1nc(CN2CCN(c3cc(CCN)ncn3)CC2)cs1`, the cytotoxicity at 10 µM was -145%.
For the compound `Cc1ccc(N2CCO[C@H]3CN(Cc4cc(C)on4)CC[C@H]3C2=O)cn1`, the cytotoxicity at 10 µM is -72.2%.
As to `CCS(=O)(=O)N1Cc2c(Cn3ccnc3)nn(C(C)C)c2C1`, the cytotoxicity at 10 µM is 11.5%.
As to `CCn1cnnc1C1CCN(C(=O)c2ccc3c(c2)nnn3C)CC1`, the cytotoxicity at 10 µM stood at 10.9%.
With `Cc1nc(C2CCCN(C(=O)c3cccc4c3OCO4)C2)sc1C` (stereo unspecified), the cytotoxicity at 10 µM is -8.72%.
Take `Cc1c(C(=O)NS(=O)(=O)c2ccc(F)cc2)cnn1CC(C)C`: the cytotoxicity at 10 µM was -6.63%.
Regarding `O=C(CCN1CCCCCC1c1ccco1)N1CCOCC1` (stereo unspecified), the cytotoxicity at 10 µM stood at 6.14%.
As for `NC1CCN(C(=O)c2cnc(Cc3c(Cl)cccc3Cl)nc2O)C1` (stereo unspecified), the cytotoxicity at 10 µM was -0.803%.
On to `CCc1noc(C2CCCCN2C(=O)c2ccc3c(c2)OCO3)n1` (stereo unspecified), for which the cytotoxicity at 10 µM was 1.75%.
For the compound `CN(C)CC(=O)N1CCCC2(CCC(=O)N(CCc3c[nH]cn3)C2)C1` (stereo unspecified), the cytotoxicity at 10 µM was -8.77%.
In the case of `CC(C)n1cnc2c1C(C(=O)NCCC#N)N(Cc1ccccc1)CC2` (stereo unspecified), the cytotoxicity at 10 µM was -7.2%.
Regarding `CCOc1nc2cnccc2n(CC(=O)NCc2ccc(C)cc2)c1=O`, the cytotoxicity at 10 µM was -0.0308%.
For the compound `CCOCC1CN(Cc2ccc3c(c2)OCO3)Cc2ncn(C)c21` (stereo unspecified), the cytotoxicity at 10 µM was found to be 5.61%.
For the compound `O=C(O)C1(Cc2ccccc2F)CCCN(c2ncnc3[nH]ccc23)C1` (stereo unspecified), the cytotoxicity at 10 µM is -0.44%.
For the compound `CC(CNC(=O)NCc1ccc2c(c1)OCO2)CC1(C)OCCO1` (stereo unspecified), the cytotoxicity at 10 µM is -6.78%.
Regarding `CC(NC(=O)N(C)Cc1ccsc1)c1ccc2c(c1)CCC(=O)N2` (stereo unspecified), the cytotoxicity at 10 µM was -7.23%.
Turning to `CN(C)C(=O)N1CCN(C(=O)c2ccn3ccnc3c2)CC1`, the cytotoxicity at 10 µM was -5.02%.
For the compound `Cc1nn(C)c(C)c1CC(=O)N1CCC(N(C)c2cccnn2)CC1`, the cytotoxicity at 10 µM is -3.33%.
Consider `NC(=O)CN(C(=O)Cc1ccc(C(F)(F)F)cc1)C1CCCC1`, for which the cytotoxicity at 10 µM is -3.41%.
With `O=C(NCC1CC1)C1CCC2(CCN(C(=O)c3cccs3)CC2)O1` (stereo unspecified), the cytotoxicity at 10 µM was -0.979%.
As for `O=C(C1CC=CC1)N1CCC2(CCN(Cc3ccccn3)C2=O)C1` (stereo unspecified), the cytotoxicity at 10 µM came to 0.908%.
On to `CSC(C)(C)CNC(=O)Nc1cccc(-c2nccn2C)c1`, for which the cytotoxicity at 10 µM is -3.13%.
`O=C1CCCCN1CSc1nnnn1-c1ccc(Cl)cc1`: the cytotoxicity at 10 µM is -48.4%.
On to `COc1ccc(-c2cc3cccn(CC(=O)N4CCOCC4)c-3n2)cc1`, for which the cytotoxicity at 10 µM is -7.26%.
In the case of `CN(C)CCN1CC2(CCCN(c3ncc(Cl)cc3F)C2)CCC1=O` (stereo unspecified), the cytotoxicity at 10 µM was -13.6%.
With `CC1CCc2nn(CCNC(=O)Cc3ccccc3F)c(=O)cc2C1` (stereo unspecified), the cytotoxicity at 10 µM was 6.66%.
As to `O=C1CN(c2cc(-c3ccccc3F)nc3ccnn23)CCCN1`, the cytotoxicity at 10 µM worked out at 2.77%.
With `O=C(NC1CC1)C1CN(Cc2ccc3c(c2)OCCO3)CCN1` (stereo unspecified) the figure was -3.22%; with `O=C(c1cnccn1)N1CCN(CC2CC2)c2ncccc2C1`, -3.99%.
`c1ccc(N2CCC(NCCc3ccc(-n4cccn4)cc3)CC2)nc1`: the cytotoxicity at 10 µM stood at 21.1%.
With `CNC(=O)NC(=O)CN1CCCC(Cc2ccccc2OC)C1` (stereo unspecified), the cytotoxicity at 10 µM came to 4.95%.
`CCC(=O)NC1CCCN(c2cncc(OCc3ccccc3)n2)C1` (stereo unspecified): the cytotoxicity at 10 µM was -2.08%.
Consider `COc1ccc(-n2nc(C)c(C(C)=O)c2C)cc1C(N)=O`, for which the cytotoxicity at 10 µM is -3.41%.
As for `Cc1cc(=O)c(C(=O)N2CCC(C(O)Cc3ccccc3)CC2)c(C)[nH]1` (stereo unspecified), the cytotoxicity at 10 µM came out at 12.2%.
Take `CN(C)C(=O)c1cnc(-c2ccc3c(c2)OCO3)s1`: the cytotoxicity at 10 µM worked out at 5.29%.
For the compound `c1c(CN2CCCC2)nc2n1CCNC2`, the cytotoxicity at 10 µM is 9.94%.
For the compound `CCOc1ccc(NC(=O)Nc2cc(N3CCCCC3)ncn2)cc1`, the cytotoxicity at 10 µM turned out to be 2.21%.
`O=S(=O)(C1CC1)N1CCC2(CN(c3ncccn3)C2)C1`: the cytotoxicity at 10 µM is -98.4%.
For `CNC(=O)C(C)(C)N1CCC[C@H]1C(=O)NCC1CC1`, the cytotoxicity at 10 µM was 2.05%.
In the case of `CC(C)(C)n1cc(CNC2CCN(C(=O)c3ccncc3)CC2)cn1`, the cytotoxicity at 10 µM is -6.72%.
As to `O=C(NCC(=O)N1CCCCC1)c1ccc(Cl)cc1I`, the cytotoxicity at 10 µM is -11.5%.
Take `CCN(CC)C(=O)CSc1ccc(C(F)(F)F)cn1`: the cytotoxicity at 10 µM amounted to 12.7%.
Turning to `O=C(CC1CC1)NCc1cn2c(n1)CN(C(=O)c1cccnc1)CC2`, the cytotoxicity at 10 µM stood at 1.03%.
Turning to `CS(=O)(=O)NCCCn1ccc2ccccc21`, the cytotoxicity at 10 µM stood at 4.77%.
The result for `O=C(CCc1cncc(F)c1)NS(=O)(=O)c1ccc(F)cc1F` reads -7.49%; that for `CCn1cc(S(=O)(=O)NC2CCCN(CCCc3ccccc3)C2)cn1` (stereo unspecified), 8.08%; that for `COc1ccc2c(c1)ncn2C[C@]1(O)CCCN2CCCC[C@@H]21`, -0.71%.
On to `Cc1cnc(N2Cc3nccn3CC(Cn3nc(C)nc3C)C2)nc1` (stereo unspecified), for which the cytotoxicity at 10 µM was -144%.
As to `CCc1ccc(C(=O)N2CCCC(c3nn[nH]n3)C2)cc1` (stereo unspecified), the cytotoxicity at 10 µM is 4.6%.
For the compound `CCn1nc(C)c2ncnc(N(C)Cc3ccco3)c21`, the cytotoxicity at 10 µM was found to be 8.88%.
Regarding `CN1C(=O)C[C@@H]2[C@@H]1CCN2S(=O)(=O)Cc1ccccc1`, the cytotoxicity at 10 µM was -5.76%.
Take `O=C(CCCNc1ncccn1)N1CCCC(n2ccnc2)C1` (stereo unspecified): the cytotoxicity at 10 µM was -15.1%.
Regarding `Cc1nc(N(C)C)nc(C)c1NS(=O)(=O)c1ccc(OC(F)(F)F)cc1`, the cytotoxicity at 10 µM was determined as 7.23%.
On to `O=C1CN(C(=O)C2CN(c3ccc(F)cc3)CCO2)CCN1` (stereo unspecified), for which the cytotoxicity at 10 µM was determined as 3.04%.
As to `O=C(CCC1CCN(C(=O)c2cc[nH]c2)CC1)NCc1cccc(Cl)c1`, the cytotoxicity at 10 µM is -2.11%.
Consider `CCC(O)CN1CCN(C(=O)C2(c3ccc(C)c(OC)c3)CC2)CC1` (stereo unspecified), for which the cytotoxicity at 10 µM came out at 3.83%.
With `O=C(CS(=O)(=O)C1CCCC1)NC1CCc2nccn2C1` (stereo unspecified), the cytotoxicity at 10 µM is -17%.
Consider `CCOCCN1C[C@H](c2cccc(OC)c2)[C@@H](N)C1`, for which the cytotoxicity at 10 µM was -0.786%.
In the case of `Cn1nc(C2CCCN(Cc3cc(F)cc(F)c3)C2)c2nccnc21` (stereo unspecified), the cytotoxicity at 10 µM was -16.3%.
As to `O=C(NC(CN1CCCC1)c1ccccc1)c1c(O)cc(F)cc1F` (stereo unspecified), the cytotoxicity at 10 µM is -2.3%.
`Cc1cnc(CN2CCCC2c2cnn(C)c2)cn1` (stereo unspecified): the cytotoxicity at 10 µM came to 0.35%.
With `O=C1NC2(CCN(C(=O)c3ccc(Cl)cc3)CC2)CC1c1ccccc1` (stereo unspecified), the cytotoxicity at 10 µM is -12.2%.
Consider `CC(C)(C)NC(=O)[C@@H]1CNC[C@]12Cc1ccccc1C(=O)N2`, for which the cytotoxicity at 10 µM is -0.42%.
Regarding `COCCn1cnc(-c2cc(C(=O)NC(C)C)c3ccccn23)c1`, the cytotoxicity at 10 µM is -1.03%.
With `CN(C)C(=O)c1c[nH]nc1C1CCN(S(=O)(=O)c2cccc(Cl)c2)CC1` the figure was 1.22%; with `O=C(O)c1ccc(C2CCCN(Cc3ccc(-c4cc[nH]n4)o3)C2)cc1` (stereo unspecified), -2.43%.
In the case of `COc1ccc2c(c1)C(NCCc1ncc(C)s1)CCCO2` (stereo unspecified), the cytotoxicity at 10 µM is -3.86%.
Take `CC(C)CC(CNC(=O)NCc1cc[nH]n1)N1CCOCC1` (stereo unspecified): the cytotoxicity at 10 µM is -12.6%.
On to `Cc1n[nH]c(C)c1C1CCCN1C(=O)NCC(=O)Nc1ccccc1` (stereo unspecified), for which the cytotoxicity at 10 µM was 4.23%.
The result for `CC(=O)c1cc(CC(=O)NCc2ccsc2)cs1` reads 2.29%; that for `CC1CCN(C(=O)c2cnn3c(-c4ccco4)ccnc23)CC1`, 8.77%; that for `Cc1csc(CN2CC[C@H]3C[C@H](c4ccncn4)O[C@@H]3C2)n1`, -148%.
The result for `CCC1(CO)CCN(C(=O)c2cc(COc3ccccc3F)[nH]n2)CC1` reads 4.45%; that for `COc1ccccc1CC(=O)NC1CCCc2cn[nH]c21` (stereo unspecified), 17.1%; that for `Cc1nc(C(=O)N(C)CC2CC2)nn1-c1ccccc1C(C)C`, 5.38%.
With `Cc1cc(NC2CCN(Cc3ccccn3)CC2)n2nc(C)c(C)c2n1` the figure was 0.951%; with `O=S(=O)(NC1=NCN(CCc2cccs2)CN1)c1ccccc1`, -3.32%.
`COCCn1ccnc1C1CCCN(c2cc(OC)nc(N)n2)C1` (stereo unspecified): the cytotoxicity at 10 µM was found to be 11.2%.
With `Cc1nccn1-c1ccc(C(C)Nc2cnn(C)c(=O)c2Cl)cc1` (stereo unspecified), the cytotoxicity at 10 µM is 18.7%.
Consider `CC(C)NC(=O)N1CCC2(CC(=O)N(c3ccsc3)C2)C1` (stereo unspecified), for which the cytotoxicity at 10 µM is -7.99%.
Regarding `CCc1nc(C)sc1CN1CC[C@](O)(CC)[C@H](O)C1`, the cytotoxicity at 10 µM is -5.61%.
Consider `CSCC[C@H](NC(C)=O)c1nc(CC(C)C)n[nH]1`, for which the cytotoxicity at 10 µM came to 6.05%.
For `Cn1c(NC(=O)CCS(=O)(=O)C2CCCC2)nc2cc(Cl)ccc21`, the cytotoxicity at 10 µM was determined as 7.42%.
Take `COCCC(C)NCc1ccccc1-n1ccnc1` (stereo unspecified): the cytotoxicity at 10 µM worked out at 1.91%.
For the compound `COC(=O)c1ccc2ccn(CC3COCCO3)c(=O)c2c1` (stereo unspecified), the cytotoxicity at 10 µM was 3.26%.
Turning to `O=C(c1ccncc1)N1CCOC2(COCCN(c3cccnc3)C2)C1` (stereo unspecified), the cytotoxicity at 10 µM worked out at 6.25%.
